Test results published in PubChem BioAssay.
The source made the active and inactive calls.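 The calls were made as follows, unless noted: active = viability at or under a set limit in both replicates, limit being median viability minus 3 SD (cut at about 48% in these data, passing the limit was not always enough); inconclusive = at or under the limit in just one replicate; inactive = at or above the limit in both replicates.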

Columns and labels:
[1] = Her2 expression decrease, cell viability multiplex – SKBR3 breast tumor cells, AlphaScreen, ATP viability, primary screen (AID 461;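 active = Her2 level under about 52% in both replicate screens, with viability over 70% of control, limit read from the data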;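 as to Her2 level: lower value means less Her2 protein in the cells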;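 as to viability: percent of carrier control wells set as 100% viability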); conditions: SKBR3 Her2 protein level, 18-24 h, measured here: SKBR3 viability, ATP luminescence, at 10 µM
[2] = molecular target: Receptor tyrosine-protein kinase erbB-2 (Homo sapiens) (UniProt P04626); experiment: as above; conditions: 18-24 h, at 10 µM, stronger effect = lower value
Receptor tyrosine-protein kinase erbB-2 (Homo sapiens), sequence (P04626 whole entry, looked up): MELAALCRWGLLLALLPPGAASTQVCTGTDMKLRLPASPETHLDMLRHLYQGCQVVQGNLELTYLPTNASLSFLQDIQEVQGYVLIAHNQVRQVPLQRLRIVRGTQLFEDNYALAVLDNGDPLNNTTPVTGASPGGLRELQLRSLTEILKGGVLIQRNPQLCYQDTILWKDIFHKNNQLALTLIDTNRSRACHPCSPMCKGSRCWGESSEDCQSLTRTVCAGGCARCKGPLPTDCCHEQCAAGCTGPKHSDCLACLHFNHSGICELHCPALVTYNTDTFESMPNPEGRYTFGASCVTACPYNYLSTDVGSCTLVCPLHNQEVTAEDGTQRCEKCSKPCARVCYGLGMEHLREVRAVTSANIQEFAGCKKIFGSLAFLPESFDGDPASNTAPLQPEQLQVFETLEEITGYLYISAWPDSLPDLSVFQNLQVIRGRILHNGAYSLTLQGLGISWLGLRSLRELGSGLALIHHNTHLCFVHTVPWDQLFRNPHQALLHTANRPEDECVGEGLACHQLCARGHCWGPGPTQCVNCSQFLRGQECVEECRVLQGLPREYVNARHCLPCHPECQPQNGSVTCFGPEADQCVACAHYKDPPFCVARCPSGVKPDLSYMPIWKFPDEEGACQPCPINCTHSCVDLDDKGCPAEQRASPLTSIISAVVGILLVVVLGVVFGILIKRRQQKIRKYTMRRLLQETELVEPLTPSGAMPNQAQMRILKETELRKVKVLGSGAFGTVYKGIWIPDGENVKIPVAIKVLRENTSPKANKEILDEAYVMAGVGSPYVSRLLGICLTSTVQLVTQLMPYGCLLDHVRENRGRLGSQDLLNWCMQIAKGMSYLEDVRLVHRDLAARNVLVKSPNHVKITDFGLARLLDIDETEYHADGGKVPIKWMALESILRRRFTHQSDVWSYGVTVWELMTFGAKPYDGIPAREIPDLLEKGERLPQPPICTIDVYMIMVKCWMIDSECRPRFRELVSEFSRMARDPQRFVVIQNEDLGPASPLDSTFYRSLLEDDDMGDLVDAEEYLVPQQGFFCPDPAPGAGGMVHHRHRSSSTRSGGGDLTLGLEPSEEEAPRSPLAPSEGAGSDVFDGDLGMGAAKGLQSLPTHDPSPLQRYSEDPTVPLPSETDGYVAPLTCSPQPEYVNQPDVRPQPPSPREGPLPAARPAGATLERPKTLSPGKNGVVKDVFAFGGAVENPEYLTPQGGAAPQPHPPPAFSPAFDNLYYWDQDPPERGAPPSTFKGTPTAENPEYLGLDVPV

[3] = reduced viability of SK-BR-3 breast cancer cells – cell-based, 24 h, human, pilot screen (AID 572;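 active = viability at or below 10% of carrier control in both of two separate runs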;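 also: compound exposure lasted between 18 and 24 h rather than exactly 24 h; 100% = carrier-treated control wells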); conditions: SK-BR-3 viability, CellTiter-Glo luminescence, at 10 µM, stronger effect = lower value
[4] = HUVEC growth inhibition – cell-based, human, primary screen (AID 575;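 active = viability at or below 30% in both replicate assays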;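 also: 100% = median of untreated cell wells with 0.1% DMSO on each plate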); conditions: HUVEC proliferation, CellTiter-Glo luminescence, 72 h; at 10 µM; stronger effect = lower value
Method in brief: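 Test system: primary human umbilical vein endothelial cells. Quantity: 1250 cells/well. Compound: single 10 µM dose, 0.1% DMSO, from 5x medium stock. Timing: 72 h treatment at 37 °C. Detection: ATP-based CellTiter-Glo luminescent read. Benchmarks: vehicle and MePR control wells. Format: 384-well plates coated with collagen.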

[5] = H69AR cell proliferation blockers – human, duplicate replicates, primary screen (AID 580); conditions: H69AR lung tumor cells viability, ATP luminescence, 72 h; at 10 µM; stronger effect = lower value;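 also: 100% = mean luminescence of untreated wells and 0% = no signal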
[6] = MRP1 drug-resistance reversers in H69AR cells – cell-based, doxorubicin co-treatment, pilot screen (AID 601;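 active = viability loss from added drug above about 55%, and viability with drug at most 40%, in both replicates, limit read from the data, passing the limit was not always enough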); conditions: CellTiter-Glo, 72 h, at 10 µM; for differential viability (reversal): stronger effect = higher value
[7] = yeast transport mutant growth inhibition pilot in 384-well plates, post-Golgi transport modulator project (AID 636; in the data active = inhibition above about 31%); conditions: absorbance 615 nm, about 18 h, stronger effect = higher value
[8] = growth suppression of yeast trafficking mutant, preliminary HTS, modulators of trafficking downstream of Golgi apparatus project, 1536-format plate, OD 615 nm (AID 637; in the data active = inhibition above about 30%); conditions: yeast transport mutant growth, absorbance 615 nm, 18 h; stronger effect = higher value
[9] = H69AR cells + 2 uM doxorubicin, measured here: viability with 2 uM doxorubicin, stronger effect = lower value
[10] = H69AR cells, compound alone cytotoxicity

Structure (SMILES) | viability [1] [%] | Her2 level [2] | viability [3] | viability [4] | viability [5] | differential viability (reversal) ([6]; H69AR cells + 2 uM doxorubicin) | viability [6, 9] [%] | viability [6, 10] [%] | inhibition [7] | inhibition [8]
COc1ccc(-c2nc3c(c(=O)n(C)c(=O)n3C)n2CC2CC(c3ccccc3)=NO2)cc1OC (stereo not given) | 85.5 | 85% (inactive) | 85.5% (inactive) | 63.4% (inactive) | 6.03% (active) | 1.44% (inactive) | 4.58 | 6.03 | -6.76% (inactive) | 2.22% (inactive)
Cn1ccnc1SCCC#N | 100 | 89.5% (inactive) | 100% (inactive) | 92.5% (inactive) | 99% (inactive) | 1.65% (inactive) | 97.3 | 99 | -2% (inactive) | 11% (inactive)
COc1ccc(C(CNC(=O)c2cc(C)oc2C)N2CCOCC2)cc1 (stereo not given) | 126 | 96.5% (inactive) | 126% (inactive) | 91.6% (inactive) | 101% (inactive) | -9.67% (inactive) | 110 | 101 | -3.64% (inactive) | -0.32% (inactive)
CCc1cccc2c(=O)c(C(=O)N3CCCCCC3)c[nH]c12 | 104 | 102% (inactive) | 104% (inactive) | 98.4% (inactive) | 97.5% (inactive) | 1.41% (inactive) | 96.1 | 97.5 | -2% (inactive) | -6.94% (inactive)
COc1ccc(-n2ccnc2SCC(=O)NCc2ccc3c(c2)OCO3)cc1 | 128 | 89.5% (inactive) | 128% (inactive) | 95.3% (inactive) | 87.2% (inactive) | -5.35% (inactive) | 92.6 | 87.2 | -2.73% (inactive) | -1.9% (inactive)
COC(=O)Nc1ccc(S(=O)(=O)N2CCN(c3ccc(F)cc3)CC2)cc1 | 96.5 | 106% (inactive) | 96.5% (inactive) | 86.9% (inactive) | 97.1% (inactive) | 3.18% (inactive) | 94 | 97.1 | -4.61% (inactive) | 9.84% (inactive)
Cc1ccc(S(=O)(=O)NCC(=O)N(CC(=O)NCc2ccccc2)CC2CCCO2)cc1 (stereo not given) | 110 | 91.5% (inactive) | 110% (inactive) | 108% (inactive) | 104% (inactive) | 17.9% (inactive) | 86.2 | 104 | -3.65% (inactive) | 3.49% (inactive)
C1CCc2nnc(-c3nnc4n3CCCCC4)n2CC1 | 86.5 | 99.5% (inactive) | 86.5% (inactive) | 104% (inactive) | 93% (inactive) | 6.52% (inactive) | 86.4 | 93 | -1.28% (inactive) | 1.67% (inactive)
Cc1ccc(F)cc1NC(=O)Cc1nn(C)c(=O)c2ccccc12 | 96.5 | 74.5% (inactive) | 96.5% (inactive) | 74.1% (inactive) | 93.4% (inactive) | 15.8% (inactive) | 77.6 | 93.4 | -0.66% (inactive) | -0.16% (inactive)
CCc1[nH]nc2c1C(c1cccc(OC(=O)N3CCOCC3)c1)C(C#N)=C(N)O2 (stereo not given) | 133 | 124% (inactive) | 133% (inactive) | 103% (inactive) | 89.5% (inactive) | -9.21% (inactive) | 98.8 | 89.5 | -3.42% (inactive) | 0.95% (inactive)
COc1ccc(C)cc1NC(=O)CN(Cc1nnc(-c2ccc(Cl)cc2)o1)C1CCCC1 | 89 | 89.5% (inactive) | 89% (inactive) | 84.5% (inactive) | 4.7% (active) | -33.9% (inactive) | 38.6 | 4.7 | -4.73% (inactive) | -2.95% (inactive)
O=C(Nc1ccc2c(c1)OCO2)c1cncc(Br)c1 | 108 | 77% (inactive) | 108% (inactive) | 82% (inactive) | 92.6% (inactive) | 2.14% (inactive) | 90.5 | 92.6 | -4.27% (inactive) | 5.25% (inactive)
O=C(C1CCCO1)N1CCN(Cc2nc3ccccc3c(=O)[nH]2)CC1 (stereo not given) | 91.5 | 92% (inactive) | 91.5% (inactive) | 96.3% (inactive) | 94.9% (inactive) | -10% (inactive) | 105 | 94.9 | -7.16% (inactive) | 0.16% (inactive)
CC(C)=CCCC(C)NC(=O)NC1CCCCC1 (stereo not given) | 91 | 94% (inactive) | 91% (inactive) | 106% (inactive) | 107% (inactive) | 18% (inactive) | 88.6 | 107 | -5.33% (inactive) | 2.74% (inactive)
O=C(COc1ccc(Cl)cc1)Nc1nc(-c2cccs2)cs1 | 96 | 74.5% (inactive) | 96% (inactive) | 79.9% (inactive) | 77.5% (inactive) | -7.15% (inactive) | 84.6 | 77.5 | 3.55% (inactive) | 0.18% (inactive)
Cc1nc(C)c(C(=O)Nc2ccc(C)c(F)c2)o1 | 92 | 80% (inactive) | 92% (inactive) | 117% (inactive) | 94.8% (inactive) | 15.5% (inactive) | 79.3 | 94.8 | -5.54% (inactive) | 1% (inactive)
Cc1cccc(Nc2nc(N)nc(CN3CCC(C(N)=O)CC3)n2)c1C | 89 | 89% (inactive) | 89% (inactive) | 105% (inactive) | 98.1% (inactive) | 12.8% (inactive) | 85.2 | 98.1 | -5.58% (inactive) | -3.49% (inactive)
CCCCOc1ccc(CSc2n[nH]c(C)n2)cc1 | 83.5 | 99.5% (inactive) | 83.5% (inactive) | 103% (inactive) | 100% (inactive) | 10.7% (inactive) | 89.7 | 100 | -1.22% (inactive) | -0.49% (inactive)
CCCn1c(SCC(=O)N2CCCc3ccccc32)nnc1-c1ccccn1 | 84.5 | 102% (inactive) | 84.5% (inactive) | 103% (inactive) | 95.1% (inactive) | 1.95% (inactive) | 93.2 | 95.1 | -4.67% (inactive) | 5.16% (inactive)
Cn1cnc(S(=O)(=O)Nc2ccc(C(F)(F)F)cc2)c1 | 86 | 98.5% (inactive) | 86% (inactive) | 105% (inactive) | 91.7% (inactive) | 6.29% (inactive) | 85.4 | 91.7 | 1.41% (inactive) | -11.7% (inactive)
O=C(NCC1CCCO1)C1c2ccccc2C(=O)N1C1CCCCCC1 (stereo not given) | 105 | 89% (inactive) | 105% (inactive) | 88.9% (inactive) | 104% (inactive) | 6.58% (inactive) | 97.6 | 104 | -2.6% (inactive) | 1.43% (inactive)
CN1C(=O)C2(NCCc3c2[nH]c2ccccc32)c2ccccc21 (stereo not given) | 114 | 100% (inactive) | 114% (inactive) | 86.8% (inactive) | 109% (inactive) | 12.9% (inactive) | 96 | 109 | -3.82% (inactive) | 6.07% (inactive)
COC(=O)c1c(N)n(-c2cc(OC)cc(OC)c2)c2nc3ccccc3nc12 | 85.5 | 93% (inactive) | 85.5% (inactive) | 61.7% (inactive) | 101% (inactive) | 10.6% (inactive) | 90.5 | 101 | -6.35% (inactive) | 3.83% (inactive)
O=C(Nc1ccccc1C(=O)N1CCN(c2ccccc2)CC1)c1ccco1 | 96 | 101% (inactive) | 96% (inactive) | 95.6% (inactive) | 100% (inactive) | 5.93% (inactive) | 94.2 | 100 | -2.53% (inactive) | 4.43% (inactive)
O=C(CSc1nnc(Cn2nnc(-c3ccccc3)n2)n1-c1ccccc1)Nc1ccc(F)cc1 | 91 | 82% (inactive) | 91% (inactive) | 64.1% (inactive) | 75.7% (inactive) | 3.96% (inactive) | 71.8 | 75.7 | -1.45% (inactive) | 13.4% (inactive)
Cc1cccc(-c2nnc(SCC#N)n2-c2cccc(Cl)c2)c1 | 90.5 | 83.5% (inactive) | 90.5% (inactive) | 104% (inactive) | 84.6% (inactive) | -3.93% (inactive) | 88.6 | 84.6 | -6% (inactive) | 0% (inactive)
COc1cc2c(c(OC)c1)C(c1ccncc1)CC(=O)N2 (stereo not given) | 89 | 96.5% (inactive) | 89% (inactive) | 91.7% (inactive) | 111% (inactive) | 21.4% (inactive) | 89.8 | 111 | 1.73% (inactive) | -5.57% (inactive)
Cc1ccc(NC(=O)C2CC=CCC2C(=O)N2CCCCC2)cc1 (stereo not given) | 71 | 76.5% (inactive) | 71% (inactive) | 95.7% (inactive) | 95.7% (inactive) | 12.5% (inactive) | 83.2 | 95.7 | -5.54% (inactive) | -1.31% (inactive)
Cn1cc(CC(=O)Nc2cccc(C#N)c2)c2ccccc21 | 101 | 87.5% (inactive) | 101% (inactive) | 97.7% (inactive) | 104% (inactive) | 12.6% (inactive) | 91.7 | 104 | -4.61% (inactive) | -2.22% (inactive)
